# Data from ChEMBL document CHEMBL2176911 (J Med Chem, 2012).
# The source made the active and inactive calls. The calls are words filed in the database; no cut-off is given here.
# Columns and labels:
# [1] = molecular target: Glycogen synthase kinase-3 alpha (Homo sapiens, UniProt P49840); assay: Inhibition of human recombinant GSK3alpha expressed in insect cells using YRRAAVPPSPSLSRHSSPHQ-phosphoS-EDEEE as substrate and [gamma33P]ATP after 30 mins by scintillation counting
# [2] = Inhibition of pig […] isolated from brain using RRKHAAIGpSAYSITA as substrate and [gamma33P]ATP after 30 mins by scintillation couting; parameters: species or system Sus scrofa
# Summary of the method: (§1)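 Panel of purified kinases (recombinant from several species plus native enzymes), each assayed radiometrically over a range of inhibitor concentrations; IC50 in μM calculated from the dose-response curves.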
# Plasmodium falciparum = assay: Inhibition of Plasmodium falciparum recombinant GSK3 expressed in Escherichia coli using YRRAAVPPSPSLSRHSSPHQ-phosphoS-EDEEE as substrate and [gamma33P]ATP at 10 uM after 30 mins by scintillation counting
# [3] = Inhibition of starfish CDK1/cyclin B using histone H1 as substrate and [gamma33P]ATP after 30 mins by scintillation counting; parameters: species or system Asteroidea; summary of the method: as §1
# CDK9/cyclin T1 = CDK9/cyclin T1 (Homo sapiens, UniProt P50750); assay: Inhibition of human recombinant CDK9/cyclin T expressed in insect cell using YSPTSPSYSPTSPSYSPTSPSKKKK as substrate and [gamma33P]ATP after 30 mins by scintillation counting; summary of the method: as §1
# [4] = molecular target: Dual specificity tyrosine-phosphorylation-regulated kinase 2 (Homo sapiens, UniProt Q92630); assay: Inhibition of human recombinant GST-tagged DYRK2 expressed in Escherichia coli using GRSRSRSRSRSR as substrate and [gamma33P]ATP after 30 mins by scintillation counting
# [5] = molecular target: T1, Dual specificity tyrosine-phosphorylation-regulated kinase 4 (Homo sapiens, UniProt Q9NR20); assay: Inhibition of human recombinant GST-tagged DYRK4 expressed in Escherichia coli using GRSRSRSRSRSR as substrate and [gamma33P]ATP after 30 mins by scintillation counting
# T1 sequence (Q9NR20 whole entry): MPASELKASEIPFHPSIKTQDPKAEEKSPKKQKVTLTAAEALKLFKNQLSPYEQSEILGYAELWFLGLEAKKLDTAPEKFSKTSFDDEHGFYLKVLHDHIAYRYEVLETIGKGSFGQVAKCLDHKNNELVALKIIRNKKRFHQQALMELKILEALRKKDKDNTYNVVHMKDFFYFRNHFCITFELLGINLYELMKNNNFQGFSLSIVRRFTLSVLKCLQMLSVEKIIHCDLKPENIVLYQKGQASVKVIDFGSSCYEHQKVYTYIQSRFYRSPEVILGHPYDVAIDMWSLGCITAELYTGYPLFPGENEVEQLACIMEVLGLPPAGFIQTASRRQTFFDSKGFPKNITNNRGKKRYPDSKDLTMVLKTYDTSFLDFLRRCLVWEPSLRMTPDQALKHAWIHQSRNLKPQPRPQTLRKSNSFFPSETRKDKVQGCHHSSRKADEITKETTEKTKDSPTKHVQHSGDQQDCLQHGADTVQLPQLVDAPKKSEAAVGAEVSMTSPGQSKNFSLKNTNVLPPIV
# [6] = molecular target: T2, Dual specificity tyrosine-phosphorylation-regulated kinase 1A (Rattus norvegicus, UniProt Q63470); assay: Inhibition of rat DYRK1A isolated from brain using KKISGRLSPIMTEQ as substrate and [gamma33P]ATP after 30 mins by scintillation counting
# Leishmania major = assay: Inhibition of Leishmania major recombinant CK1 expressed in Escherichia coli using RRKHAAIGpSAYSITA as substrate and [gamma33P]ATP at 10 uM after 30 mins by scintillation counting
# [7] = molecular target: T3, Dual specificity tyrosine-phosphorylation-regulated kinase 2 (Homo sapiens) (UniProt Q92630); assay: Binding affinity to DYRK2
# T3 sequence (whole entry): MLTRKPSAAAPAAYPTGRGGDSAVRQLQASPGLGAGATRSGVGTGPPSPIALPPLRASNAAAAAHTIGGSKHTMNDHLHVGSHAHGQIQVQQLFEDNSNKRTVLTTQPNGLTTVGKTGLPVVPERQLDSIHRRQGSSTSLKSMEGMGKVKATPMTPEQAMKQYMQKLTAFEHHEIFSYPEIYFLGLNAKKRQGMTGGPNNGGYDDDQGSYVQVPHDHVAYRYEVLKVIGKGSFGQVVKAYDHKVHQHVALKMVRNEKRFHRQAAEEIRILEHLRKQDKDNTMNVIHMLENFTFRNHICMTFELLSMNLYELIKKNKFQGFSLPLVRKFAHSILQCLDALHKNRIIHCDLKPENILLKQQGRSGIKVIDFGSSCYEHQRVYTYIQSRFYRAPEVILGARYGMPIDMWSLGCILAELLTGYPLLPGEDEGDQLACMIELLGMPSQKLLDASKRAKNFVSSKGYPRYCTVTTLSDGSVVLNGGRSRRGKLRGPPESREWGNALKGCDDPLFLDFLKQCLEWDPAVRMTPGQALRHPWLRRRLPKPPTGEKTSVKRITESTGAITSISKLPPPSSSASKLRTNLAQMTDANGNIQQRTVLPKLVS
# [8] = molecular target: Dual specificity protein kinase CLK1 (Mus musculus, UniProt P22518); assay: Inhibition of mouse recombinant GST-tagged CLK1 expressed in Escherichia coli using GRSRSRSRSRSR as substrate and [gamma33P]ATP after 30 mins by scintillation counting; summary of the method: as §1
# Sequence of Dual specificity protein kinase CLK1 (P22518 whole entry): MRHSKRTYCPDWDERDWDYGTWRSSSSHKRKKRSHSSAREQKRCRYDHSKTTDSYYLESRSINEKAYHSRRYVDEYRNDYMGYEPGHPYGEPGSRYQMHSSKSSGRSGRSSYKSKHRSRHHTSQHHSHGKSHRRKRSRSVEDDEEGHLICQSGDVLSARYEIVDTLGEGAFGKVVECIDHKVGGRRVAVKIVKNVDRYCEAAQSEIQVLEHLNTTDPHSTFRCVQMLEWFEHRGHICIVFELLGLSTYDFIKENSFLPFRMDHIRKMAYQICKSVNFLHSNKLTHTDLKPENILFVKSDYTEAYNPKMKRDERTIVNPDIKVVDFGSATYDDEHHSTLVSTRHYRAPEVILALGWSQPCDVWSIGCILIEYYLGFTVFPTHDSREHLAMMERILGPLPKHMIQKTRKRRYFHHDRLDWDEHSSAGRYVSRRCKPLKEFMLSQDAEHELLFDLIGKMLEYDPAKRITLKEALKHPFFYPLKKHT
# [9] = molecular target: Dual specificity protein kinase CLK2 (Mus musculus, UniProt O35491); assay: Inhibition of mouse recombinant GST-tagged CLK2 expressed in Escherichia coli using GRSRSRSRSRSR as substrate and [gamma33P]ATP after 30 mins by scintillation counting; summary of the method: as §1
# Sequence of Dual specificity protein kinase CLK2 (O35491 whole entry): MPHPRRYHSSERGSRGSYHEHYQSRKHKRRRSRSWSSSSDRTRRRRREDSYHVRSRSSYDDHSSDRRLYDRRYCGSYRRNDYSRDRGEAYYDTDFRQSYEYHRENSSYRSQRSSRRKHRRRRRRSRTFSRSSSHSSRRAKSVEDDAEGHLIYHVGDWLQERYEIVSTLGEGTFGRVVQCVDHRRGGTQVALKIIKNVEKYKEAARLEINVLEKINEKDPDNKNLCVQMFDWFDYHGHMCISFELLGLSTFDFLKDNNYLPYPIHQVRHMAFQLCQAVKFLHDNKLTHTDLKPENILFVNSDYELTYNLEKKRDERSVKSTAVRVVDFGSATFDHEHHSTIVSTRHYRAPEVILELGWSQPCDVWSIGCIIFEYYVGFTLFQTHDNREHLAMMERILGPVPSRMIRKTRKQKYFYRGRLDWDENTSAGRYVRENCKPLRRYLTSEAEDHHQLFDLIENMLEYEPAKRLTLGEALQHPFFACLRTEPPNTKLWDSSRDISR
# [10] = molecular target: Casein kinase II (Homo sapiens) (UniProt P67870+P68400+P19784); assay: Inhibition of human recombinant CK2 using RRREDEESDDEE as substrate and [gamma33P]ATP at 10 uM after 30 mins by scintillation counting; type: protein-complex assay
# [11] = molecular target: Glycogen synthase kinase-3 beta (Homo sapiens, UniProt P49841); assay: Inhibition of human recombinant GSK3beta expressed in insect cells using YRRAAVPPSPSLSRHSSPHQ-phosphoS-EDEEE as substrate and [gamma33P]ATP after 30 mins by scintillation counting
# Sequence of Glycogen synthase kinase-3 beta (P49841 whole entry): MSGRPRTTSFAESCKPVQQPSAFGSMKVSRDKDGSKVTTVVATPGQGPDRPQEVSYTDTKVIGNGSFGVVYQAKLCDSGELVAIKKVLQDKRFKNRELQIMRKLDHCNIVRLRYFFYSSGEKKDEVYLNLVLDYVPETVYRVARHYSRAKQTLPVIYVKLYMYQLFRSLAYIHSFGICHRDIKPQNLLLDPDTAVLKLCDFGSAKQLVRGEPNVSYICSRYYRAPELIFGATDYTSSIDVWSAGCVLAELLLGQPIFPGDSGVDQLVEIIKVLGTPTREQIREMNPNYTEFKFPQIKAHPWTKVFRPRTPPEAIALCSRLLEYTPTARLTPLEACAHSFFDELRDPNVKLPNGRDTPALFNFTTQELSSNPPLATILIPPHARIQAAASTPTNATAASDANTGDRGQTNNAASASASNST
# [12] = molecular target: Dual specificity protein kinase CLK4 (Mus musculus, UniProt O35493); assay: Inhibition of mouse recombinant GST-tagged CLK4 expressed in Escherichia coli using GRSRSRSRSRSR as substrate and [gamma33P]ATP after 30 mins by scintillation counting
# Sequence of Dual specificity protein kinase CLK4 (Mus musculus, UniProt O35493) (O35493 whole entry, the tested form may be a part): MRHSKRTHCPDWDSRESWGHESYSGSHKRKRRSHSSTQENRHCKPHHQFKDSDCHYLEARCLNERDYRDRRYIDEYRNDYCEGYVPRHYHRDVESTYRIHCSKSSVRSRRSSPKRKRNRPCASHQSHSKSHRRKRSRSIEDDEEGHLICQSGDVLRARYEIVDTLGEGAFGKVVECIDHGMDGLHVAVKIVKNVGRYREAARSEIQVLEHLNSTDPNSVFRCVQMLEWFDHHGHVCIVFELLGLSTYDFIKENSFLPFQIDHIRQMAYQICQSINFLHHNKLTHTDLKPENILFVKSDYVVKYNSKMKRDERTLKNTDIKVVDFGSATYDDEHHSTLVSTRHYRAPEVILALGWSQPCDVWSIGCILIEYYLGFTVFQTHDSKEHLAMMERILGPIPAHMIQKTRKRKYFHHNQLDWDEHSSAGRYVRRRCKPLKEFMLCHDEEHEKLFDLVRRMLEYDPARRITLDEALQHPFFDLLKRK
# [13] = molecular target: T2, Dual specificity tyrosine-phosphorylation-regulated kinase 1A; assay: Inhibition of rat recombinant C-terminal truncated GST-tagged DYRK1A expressed in Escherichia coli using GRSRSRSRSRSR as substrate and [gamma33P]ATP after 30 mins by scintillation counting
# [14] = molecular target: Cyclin-dependent kinase 7/ cyclin H (Homo sapiens, UniProt P50613); assay: Inhibition of human recombinant CDK7/cyclin H expressed in insect cell using YSPTSPSYSPTSPSYSPTSPSKKKK as substrate and [gamma33P]ATP after 30 mins by scintillation counting; summary of the method: as §1
# Sequence of Cyclin-dependent kinase 7/ cyclin H (P51946 whole entry): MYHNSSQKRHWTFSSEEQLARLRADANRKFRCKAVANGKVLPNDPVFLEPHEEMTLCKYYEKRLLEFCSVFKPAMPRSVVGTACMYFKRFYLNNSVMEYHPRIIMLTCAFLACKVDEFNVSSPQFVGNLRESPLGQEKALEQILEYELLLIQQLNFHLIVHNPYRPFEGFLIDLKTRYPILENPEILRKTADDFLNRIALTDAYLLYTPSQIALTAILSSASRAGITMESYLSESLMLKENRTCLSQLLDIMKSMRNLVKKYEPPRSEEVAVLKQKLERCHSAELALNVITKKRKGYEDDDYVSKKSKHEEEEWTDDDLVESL
# Sequence of Cyclin-dependent kinase 7/ cyclin H (P50613 whole entry): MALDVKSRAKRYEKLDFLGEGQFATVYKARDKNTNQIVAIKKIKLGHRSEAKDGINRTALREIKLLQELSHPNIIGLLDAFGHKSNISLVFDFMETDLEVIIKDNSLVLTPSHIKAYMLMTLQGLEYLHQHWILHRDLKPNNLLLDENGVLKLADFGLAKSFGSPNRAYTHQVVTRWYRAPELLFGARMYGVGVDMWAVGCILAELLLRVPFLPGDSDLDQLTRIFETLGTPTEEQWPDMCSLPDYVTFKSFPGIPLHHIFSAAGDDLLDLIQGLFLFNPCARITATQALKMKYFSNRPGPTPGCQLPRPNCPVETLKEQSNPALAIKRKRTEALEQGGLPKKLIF
# [15] = molecular target: Dual specificity protein kinase CLK3 (Homo sapiens, UniProt P49761); assay: Binding affinity to CLK3
# Sequence of Dual specificity protein kinase CLK3 (Homo sapiens, UniProt P49761) (P49761 whole entry, looked up): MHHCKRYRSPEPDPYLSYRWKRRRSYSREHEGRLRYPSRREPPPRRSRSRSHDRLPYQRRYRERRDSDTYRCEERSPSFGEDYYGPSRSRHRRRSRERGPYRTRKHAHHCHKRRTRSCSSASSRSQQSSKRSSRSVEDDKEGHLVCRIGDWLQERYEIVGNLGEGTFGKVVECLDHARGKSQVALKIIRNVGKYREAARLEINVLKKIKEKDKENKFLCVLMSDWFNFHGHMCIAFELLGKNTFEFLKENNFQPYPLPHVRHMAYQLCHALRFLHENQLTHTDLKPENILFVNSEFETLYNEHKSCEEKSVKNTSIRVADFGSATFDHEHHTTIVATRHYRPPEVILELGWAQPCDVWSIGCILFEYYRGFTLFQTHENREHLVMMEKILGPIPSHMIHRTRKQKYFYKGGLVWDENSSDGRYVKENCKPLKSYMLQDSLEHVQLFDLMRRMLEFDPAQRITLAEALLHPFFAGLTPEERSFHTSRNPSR
# [16] = molecular target: Dual specificity protein kinase CLK1 (Homo sapiens) (UniProt P49759); assay: Binding affinity to CLK1
# Sequence of Dual specificity protein kinase CLK1 (Homo sapiens) (P49759 whole entry, looked up): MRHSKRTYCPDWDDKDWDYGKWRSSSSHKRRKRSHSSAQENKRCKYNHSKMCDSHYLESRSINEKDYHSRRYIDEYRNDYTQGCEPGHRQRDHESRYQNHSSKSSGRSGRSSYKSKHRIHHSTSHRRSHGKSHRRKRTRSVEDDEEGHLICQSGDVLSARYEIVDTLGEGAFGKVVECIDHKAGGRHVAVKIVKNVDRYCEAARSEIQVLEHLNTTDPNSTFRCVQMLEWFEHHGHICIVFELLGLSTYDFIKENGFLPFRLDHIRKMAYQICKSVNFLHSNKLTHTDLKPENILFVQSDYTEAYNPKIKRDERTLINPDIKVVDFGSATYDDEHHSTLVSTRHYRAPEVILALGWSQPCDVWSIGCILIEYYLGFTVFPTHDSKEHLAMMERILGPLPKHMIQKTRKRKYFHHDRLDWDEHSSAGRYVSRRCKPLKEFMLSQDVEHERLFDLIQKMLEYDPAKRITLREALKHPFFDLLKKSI
# [17] = molecular target: Serine/threonine-protein kinase pim-1 (Homo sapiens, UniProt P11309); assay: Inhibition of human recombinant PIM1 expressed in Escherichia coli using histone H1 as substrate and [gamma33P]ATP after 30 mins by scintillation counting
# Sequence of Serine/threonine-protein kinase pim-1 (P11309 whole entry): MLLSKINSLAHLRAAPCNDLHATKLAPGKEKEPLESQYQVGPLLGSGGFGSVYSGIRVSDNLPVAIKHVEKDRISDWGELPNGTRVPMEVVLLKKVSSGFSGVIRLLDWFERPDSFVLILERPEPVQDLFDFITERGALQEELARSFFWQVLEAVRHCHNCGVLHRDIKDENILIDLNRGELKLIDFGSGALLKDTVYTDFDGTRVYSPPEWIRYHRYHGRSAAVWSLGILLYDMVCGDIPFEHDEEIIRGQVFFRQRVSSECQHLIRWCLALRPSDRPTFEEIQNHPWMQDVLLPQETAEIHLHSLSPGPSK
# [18] = molecular target: Cyclin-dependent kinase 2/cyclin A (Homo sapiens, UniProt P24941); assay: Inhibition of CDK2/cyclin A using [gamma33P]ATP after 30 mins by scintillation counting; type: protein-complex assay; summary of the method: as §1
# [19] = molecular target: Dual specificity protein kinase CLK4 (Homo sapiens, UniProt Q9HAZ1); assay: Binding affinity to CLK4
# [20] = molecular target: Glycogen synthase kinase-3 (Sus scrofa, UniProt B2LUN4+I6LNT8); assay: Inhibition of pig GSK3alpha/beta isolated from brain using YRRAAVPPSPSLSRHSSPHQ-phosphoS-EDEEE as substrate and [gamma33P]ATP after 30 mins by scintillation counting; summary of the method: as §1
# [21] = molecular target: Mitogen-activated protein kinase 1 (Rattus norvegicus, UniProt P63086); assay: Inhibition of rat recombinant ERK2 using Ets1 as substrate and [gamma33P]ATP as substrate after 30 mins by scintillation counting; summary of the method: as §1
# Sequence of Mitogen-activated protein kinase 1 (P63086 whole entry): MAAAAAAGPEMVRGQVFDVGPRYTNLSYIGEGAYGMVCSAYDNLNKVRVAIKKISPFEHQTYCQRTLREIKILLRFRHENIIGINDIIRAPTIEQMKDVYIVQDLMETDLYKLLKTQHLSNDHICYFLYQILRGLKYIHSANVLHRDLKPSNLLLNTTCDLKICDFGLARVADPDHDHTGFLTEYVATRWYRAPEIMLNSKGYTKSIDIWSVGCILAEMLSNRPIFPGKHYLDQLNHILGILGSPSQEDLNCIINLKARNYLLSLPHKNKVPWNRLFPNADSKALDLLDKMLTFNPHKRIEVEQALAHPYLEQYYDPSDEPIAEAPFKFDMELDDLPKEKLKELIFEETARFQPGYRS
# [22] = molecular target: Dual specificity protein kinase CLK3 (Mus musculus, UniProt O35492); assay: Inhibition of mouse recombinant GST-tagged CLK3 expressed in Escherichia coli using GRSRSRSRSRSR as substrate and [gamma33P]ATP after 30 mins by scintillation counting; summary of the method: as §1
# Sequence of Dual specificity protein kinase CLK3 (Mus musculus, UniProt O35492) (O35492 whole entry): as the sequence (P49761 whole entry, looked up) above, with L55I, R64H, Y83C, P86S, G99A, T484S counted along it
# [23] = molecular target: Dual specificity tyrosine-phosphorylation-regulated kinase 3 (Homo sapiens, UniProt O43781); assay: Inhibition of human recombinant GST-tagged DYRK3 expressed in Escherichia coli using GRSRSRSRSRSR as substrate and [gamma33P]ATP after 30 mins by scintillation counting
# Sequence of Glycogen synthase kinase-3 alpha (P49840 whole entry): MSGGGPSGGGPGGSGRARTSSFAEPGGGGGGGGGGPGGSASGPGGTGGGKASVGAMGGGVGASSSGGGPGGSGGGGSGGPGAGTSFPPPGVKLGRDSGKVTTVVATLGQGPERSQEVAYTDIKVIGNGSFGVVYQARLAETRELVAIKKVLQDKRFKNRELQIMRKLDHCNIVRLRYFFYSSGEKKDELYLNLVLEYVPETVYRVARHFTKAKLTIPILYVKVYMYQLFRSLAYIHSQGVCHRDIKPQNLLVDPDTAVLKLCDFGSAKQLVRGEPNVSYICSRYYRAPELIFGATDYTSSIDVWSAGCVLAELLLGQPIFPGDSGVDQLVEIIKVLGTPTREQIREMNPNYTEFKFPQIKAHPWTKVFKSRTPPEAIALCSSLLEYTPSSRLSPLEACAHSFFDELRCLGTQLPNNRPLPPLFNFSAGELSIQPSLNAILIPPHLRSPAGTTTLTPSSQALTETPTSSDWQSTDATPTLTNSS
smiles,measurement,setting,value
CN1C(=O)/C(=C/c2ccc3c(c2)OCO3)N=C1N [LEUCETTAMINE B],IC50,[1],7700 nM
same,IC50,[2],> 10000 nM
same,inhibition,Plasmodium falciparum,inactive
same,IC50,[3],> 10000 nM
same,IC50,CDK9/cyclin T1,> 10000 nM
same,IC50,[4],2000 nM
same,IC50,[5],> 10000 nM
same,IC50,[6],900 nM
same,inhibition,Leishmania major,inactive
same,Activity,[7],Active
same,IC50,[8],66 nM
same,IC50,[9],2100 nM
same,inhibition,[10],inactive
same,IC50,[11],> 10000 nM
same,IC50,[12],150 nM
same,IC50,[13],920 nM
same,IC50,[14],> 10000 nM
same,Activity,[15],Active
same,Activity,[16],Active
same,IC50,[17],> 10000 nM
same,IC50,[18],> 10000 nM
same,Activity,[19],Active
same,IC50,[20],2900 nM
same,IC50,[21],> 10000 nM
same,IC50,[22],1800 nM
same,IC50,[23],1400 nM
